Measured values as given in publication PMC3582828 (European journal of medicinal chemistry, 2012).

Legend:
[1] = target: PDE7; experiment: PDE enzyme assay; assay type: biochemical; conditions: for IC50: read-out: PDE7 IC50, Data obtained by BPS Bioscience; for PDEX/PDE5 (PDE7): selectivity ratio IC50 PDE7 / IC50 PDE5
Method in brief: (§1)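 Each PDE was incubated at room temperature for 60 min in PDE assay buffer with 100 nM FAM-cGMP or FAM-cAMP substrate, 0.125 ng enzyme and test compound. A 1:100 binding-agent solution was then added for 60 min at room temperature.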

[2] = target: PDE9 (Homo sapiens, UniProt O76083); experiment: PDE enzyme assay; assay type: biochemical; conditions: selectivity ratio IC50 PDE9 / IC50 PDE5
PDE9, sequence (O76083 whole entry): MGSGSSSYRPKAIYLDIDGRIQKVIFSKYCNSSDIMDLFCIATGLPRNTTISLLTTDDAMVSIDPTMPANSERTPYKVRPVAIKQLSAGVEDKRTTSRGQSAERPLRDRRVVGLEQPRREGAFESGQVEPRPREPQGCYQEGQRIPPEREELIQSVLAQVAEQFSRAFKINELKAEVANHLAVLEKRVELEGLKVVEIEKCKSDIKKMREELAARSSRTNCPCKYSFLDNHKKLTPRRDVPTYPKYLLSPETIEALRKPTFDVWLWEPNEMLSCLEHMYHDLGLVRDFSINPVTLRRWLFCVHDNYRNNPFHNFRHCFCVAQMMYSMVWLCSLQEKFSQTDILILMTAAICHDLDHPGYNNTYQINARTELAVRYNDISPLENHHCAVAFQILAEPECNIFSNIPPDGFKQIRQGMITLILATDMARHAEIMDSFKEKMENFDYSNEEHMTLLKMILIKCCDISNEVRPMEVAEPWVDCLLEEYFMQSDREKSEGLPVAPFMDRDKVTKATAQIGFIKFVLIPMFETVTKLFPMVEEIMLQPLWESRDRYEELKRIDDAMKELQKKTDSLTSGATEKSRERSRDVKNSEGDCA

[3] = target: PDE10 (Homo sapiens, UniProt Q9Y233); experiment: PDE enzyme assay; assay type: biochemical; conditions: selectivity ratio IC50 PDE10 / IC50 PDE5
PDE10, sequence (Q9Y233 whole entry): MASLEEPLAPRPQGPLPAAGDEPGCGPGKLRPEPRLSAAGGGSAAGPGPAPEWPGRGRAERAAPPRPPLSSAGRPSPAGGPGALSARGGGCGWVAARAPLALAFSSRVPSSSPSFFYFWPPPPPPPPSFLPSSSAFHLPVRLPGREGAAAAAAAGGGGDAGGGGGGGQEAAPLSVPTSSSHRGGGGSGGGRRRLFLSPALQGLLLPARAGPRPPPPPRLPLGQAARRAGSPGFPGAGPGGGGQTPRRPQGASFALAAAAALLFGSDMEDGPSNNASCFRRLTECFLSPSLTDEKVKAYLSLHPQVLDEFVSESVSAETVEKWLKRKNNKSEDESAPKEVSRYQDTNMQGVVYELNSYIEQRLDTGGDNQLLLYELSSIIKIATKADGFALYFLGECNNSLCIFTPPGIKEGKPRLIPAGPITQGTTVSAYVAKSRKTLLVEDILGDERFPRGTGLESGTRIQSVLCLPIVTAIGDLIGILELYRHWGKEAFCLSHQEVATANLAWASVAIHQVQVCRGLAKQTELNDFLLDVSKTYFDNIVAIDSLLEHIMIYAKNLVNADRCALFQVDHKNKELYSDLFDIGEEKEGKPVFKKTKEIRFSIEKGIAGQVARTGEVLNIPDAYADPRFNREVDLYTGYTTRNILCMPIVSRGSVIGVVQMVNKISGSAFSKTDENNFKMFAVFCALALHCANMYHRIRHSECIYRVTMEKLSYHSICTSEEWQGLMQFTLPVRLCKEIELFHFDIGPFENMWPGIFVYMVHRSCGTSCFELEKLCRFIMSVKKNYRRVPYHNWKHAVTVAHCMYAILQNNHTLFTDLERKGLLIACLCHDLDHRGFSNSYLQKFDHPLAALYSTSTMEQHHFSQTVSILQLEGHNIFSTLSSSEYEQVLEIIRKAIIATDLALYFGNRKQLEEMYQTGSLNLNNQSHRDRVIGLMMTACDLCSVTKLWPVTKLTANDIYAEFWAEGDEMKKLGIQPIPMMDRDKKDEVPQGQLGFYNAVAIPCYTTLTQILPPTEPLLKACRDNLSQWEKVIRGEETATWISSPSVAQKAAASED

[4] = target: PDE3; experiment: PDE enzyme assay; assay type: biochemical; conditions: for IC50: read-out: PDE3 IC50, Data obtained by BPS Bioscience; for PDEX/PDE5 (PDE3): selectivity ratio IC50 PDE3 / IC50 PDE5
Method in brief: as §1

[5] = target: PDE11 (Homo sapiens, UniProt Q9HCR9); experiment: PDE enzyme assay; assay type: biochemical; conditions: selectivity ratio IC50 PDE11 / IC50 PDE5
PDE11, sequence (Q9HCR9 whole entry): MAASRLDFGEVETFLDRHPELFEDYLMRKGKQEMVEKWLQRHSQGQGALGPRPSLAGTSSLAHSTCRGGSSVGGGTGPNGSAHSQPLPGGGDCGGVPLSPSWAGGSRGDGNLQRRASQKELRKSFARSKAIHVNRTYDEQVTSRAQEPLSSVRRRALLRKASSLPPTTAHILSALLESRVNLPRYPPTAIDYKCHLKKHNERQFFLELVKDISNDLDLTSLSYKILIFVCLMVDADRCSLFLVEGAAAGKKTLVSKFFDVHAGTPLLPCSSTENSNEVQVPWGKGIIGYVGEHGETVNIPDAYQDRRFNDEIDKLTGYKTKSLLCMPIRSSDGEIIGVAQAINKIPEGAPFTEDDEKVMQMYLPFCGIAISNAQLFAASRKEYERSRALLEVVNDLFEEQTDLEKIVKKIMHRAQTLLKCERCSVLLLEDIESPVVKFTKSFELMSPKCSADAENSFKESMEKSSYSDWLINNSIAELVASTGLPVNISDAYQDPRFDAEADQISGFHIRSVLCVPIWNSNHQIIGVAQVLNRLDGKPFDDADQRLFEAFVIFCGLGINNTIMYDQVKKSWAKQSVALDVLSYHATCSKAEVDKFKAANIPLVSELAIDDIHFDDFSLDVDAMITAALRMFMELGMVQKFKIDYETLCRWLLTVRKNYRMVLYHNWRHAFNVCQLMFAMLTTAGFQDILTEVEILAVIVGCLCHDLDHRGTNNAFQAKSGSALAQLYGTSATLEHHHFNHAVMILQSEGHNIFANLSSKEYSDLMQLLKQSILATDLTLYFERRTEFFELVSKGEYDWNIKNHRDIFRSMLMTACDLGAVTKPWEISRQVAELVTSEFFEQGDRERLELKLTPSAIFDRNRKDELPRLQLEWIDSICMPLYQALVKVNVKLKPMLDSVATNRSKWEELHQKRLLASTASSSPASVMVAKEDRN

[6] = target: PDE2 (Homo sapiens, UniProt O00408); experiment: PDE enzyme assay; assay type: biochemical; conditions: selectivity ratio IC50 PDE2 / IC50 PDE5
PDE2, sequence (O00408 whole entry): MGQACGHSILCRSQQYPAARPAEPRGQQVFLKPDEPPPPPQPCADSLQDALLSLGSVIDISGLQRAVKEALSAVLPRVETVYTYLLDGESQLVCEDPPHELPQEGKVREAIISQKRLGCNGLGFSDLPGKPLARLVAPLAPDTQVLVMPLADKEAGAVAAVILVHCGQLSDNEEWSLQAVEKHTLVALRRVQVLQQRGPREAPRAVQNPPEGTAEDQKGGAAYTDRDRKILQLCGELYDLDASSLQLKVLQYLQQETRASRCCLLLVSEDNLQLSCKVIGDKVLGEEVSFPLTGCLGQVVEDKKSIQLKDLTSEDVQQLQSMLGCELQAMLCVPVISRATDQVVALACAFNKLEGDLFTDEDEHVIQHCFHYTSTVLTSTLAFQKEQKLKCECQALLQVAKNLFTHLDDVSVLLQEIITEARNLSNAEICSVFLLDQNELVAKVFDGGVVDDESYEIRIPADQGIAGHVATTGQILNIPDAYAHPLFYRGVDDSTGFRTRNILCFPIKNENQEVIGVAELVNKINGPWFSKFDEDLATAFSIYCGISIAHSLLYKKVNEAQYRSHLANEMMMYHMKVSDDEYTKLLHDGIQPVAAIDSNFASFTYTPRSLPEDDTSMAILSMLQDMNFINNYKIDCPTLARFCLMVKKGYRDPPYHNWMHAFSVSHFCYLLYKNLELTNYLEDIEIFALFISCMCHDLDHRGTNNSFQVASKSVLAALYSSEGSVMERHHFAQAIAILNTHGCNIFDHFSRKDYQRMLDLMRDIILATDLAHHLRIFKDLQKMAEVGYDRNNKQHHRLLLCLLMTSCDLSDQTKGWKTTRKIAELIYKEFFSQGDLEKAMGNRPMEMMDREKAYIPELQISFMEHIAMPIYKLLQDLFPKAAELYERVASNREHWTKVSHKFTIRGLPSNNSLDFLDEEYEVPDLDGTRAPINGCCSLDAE

[7] = target: PDE5 (Homo sapiens, UniProt O76074); experiment: PDE enzyme assay; assay type: biochemical; conditions: ratio IC50 PDE5 / IC50 PDE5
[8] = tested on: PDE8; experiment: PDE enzyme assay; assay type: biochemical; conditions: selectivity ratio IC50 PDE8 / IC50 PDE5
[9] = target: PDE1; experiment: PDE enzyme assay; assay type: biochemical; conditions: for IC50: read-out: PDE1 IC50, Data obtained by BPS Bioscience; for PDEX/PDE5 (PDE1): selectivity ratio IC50 PDE1 / IC50 PDE5
Method in brief: as §1

[10] = target: PDE4; experiment: PDE enzyme assay; assay type: biochemical; conditions: for IC50: read-out: PDE4 IC50, Data obtained by BPS Bioscience; for PDEX/PDE5 (PDE4): selectivity ratio IC50 PDE4 / IC50 PDE5
Method in brief: as §1

[11] = Pharmacokinetics in mouse brain tissue and plasma; assay type: in vivo, male BALB/c mice
Method in brief: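 Test compound was dosed at 50 mg/kg p.o. in 0.05% aqueous methylcellulose. Plasma (retro-orbital blood, heparin) and brain were taken at 0, 0.25, 0.5, 1, 2 and 4 h, with 3 mice per time point. Brain was rinsed in cold saline and homogenised in methanol. LC/MS/MS used an internal standard and 1/x2-weighted linear regression. Penetration was expressed as brain/plasma Cmax and AUC ratios.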

[12] = tested on: APP/PS1 mice; experiment: 2-day radial arm water maze; assay type: in vivo, APP/PS1 mouse; conditions: 3 mg/kg, i.p., for 3 weeks; 3–4 month old APP/PS1 mice; vehicle ~3 errors
[13] = tested on: LTP in slices from APP/PS1 mice; experiment: LTP in hippocampal slices from APP/PS1 mice; set-up: species or system APP/PS1 mouse; conditions: 50 nM through bath solution for 10 min prior to θ-burst

SMILES | IC50 [1] [µM] | PDEX/PDE5 (PDE7) [1] | PDEX/PDE5 (PDE9) [2] | PDEX/PDE5 (PDE10) [3] | IC50 [4] [µM] | PDEX/PDE5 (PDE3) [4] | PDEX/PDE5 (PDE11) [5] | PDEX/PDE5 (PDE2) [6] | PDEX/PDE5 (PDE5) [7] | PDEX/PDE5 (PDE8) [8] | IC50 [9] [µM] | PDEX/PDE5 (PDE1) [9] | IC50 [10] [µM] | PDEX/PDE5 (PDE4) [10] | Blood brain barrier penetration [11] | Errors in the 2-day RAWM test [12] | Effect on LTP in WT slices [13]
COc1ccc(CNc2c(CO)cnc3c(N(C)C)cc(C#N)cc23)cc1Cl [7b, 4-[(3-chloro-4-methoxybenzyl)amino]-8-(N,N-dimethylamino)-3-(hydroxymethyl) quinoline-6-carbonitrile] | > 10 | >10^4 | >10^4 | >10^4 | > 10 | >10^4 | >10^4 | >10^4 | 1 | >10^4 | > 10 | >10^4 | > 10 | >10^4 |  |  | 
COc1ccc(CNc2c(CO)cnc3c(C4CC4)cc(C#N)cc23)cc1Cl [7a, 4-[(3-chloro-4-methoxybenzyl)amino]-8-cyclopropyl-3-(hydroxymethyl) quinoline-6-carbonitrile] | > 10 | >10^4 | >10^4 | >10^4 | > 10 | >10^4 | >10^4 | >10^4 | 1 | >10^4 | > 10 | >10^4 | > 10 | >10^4 | readily crosses the blood brain barrier | less than 2 errors | no effect
